In ChEMBL document CHEMBL1157852, “Modulation of doxorubicin activity in cancer cells by conjugation with fatty acyl and terpenyl hydrazones” (Eur J Med Chem, 2010):
Active and inactive are the calls of the source. The rule behind the calls is not given here.

Assays:
MCF7 [1] = assay: Cytotoxicity against human topotecan-resistant MCF7 cells after 24 hrs by MTT assay; type: functional, cell-based; details: MCF7, 24 h
Summary of the method: (§1)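 MTT assay. Cells seeded and cultured 24 h, then exposed to compound for 24, 48 or 72 h. MTT added to a final 0.05% (HL-60, 518A2) or 0.1% (KB-V1, MCF-7) for 2 h. Formazan dissolved in 10% SDS/DMSO with 0.6% acetic acid; absorbance read at 570 nm against 630 nm background. Viability taken relative to untreated controls (100%). IC50 from concentration-response curves, mean ± SD of four independent experiments.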

HL-60 [2] = assay: Induction of apoptosis in human HL60 cells assessed as increase of caspase 8 activity at 5 uM after 4 to 24 hrs by luminometric assay; type: functional, cell-based
Summary of the method: (§2)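 HL-60 and 518A2 cells treated with 5 µM compound and sampled at intervals from 1 to 24 h. Lysed in 50 mM Tris-HCl pH 7.4, 150 mM NaCl, 1% Triton X-100 with protease inhibitors for 15 min at 4 °C, spun at 800 g. Protein measured by Bradford. Caspase-3/7, -8 and -9 activities read with luminogenic peptide substrates; reported as relative luminescence.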

Nucleic Acid = assay: Binding affinity to Escherichia coli pBR322 DNA assessed as effect on DNA electrophoretic mobility at 5 to 25 uM after 24 hrs; type: nucleic-acid assay
Summary of the method: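 pBR322 plasmid DNA from a TE stock incubated with compound at 0, 5, 10 and 25 µM, in the dark at 37 °C for 24 h. Samples run on 1% agarose gel in 0.5× TBE for 4 h at 66 V. Read-out: shifts in mobility of the open circular and covalently closed circular forms.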

[3] = Ratio of compound IC50 to doxorubicin IC50 for human doxorubicin-resistant KBV1 cells; type: functional
HL-60 [4] = assay: Induction of apoptosis in human HL60 cells assessed as appearance of intact mitochondria in cytosol at 5 uM after 18 hrs using JC1 dye relative to control; type: functional
Summary of the method: (§3)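 Mitochondrial membrane potential measured with JC-1. Cells exposed to 5 µM compound for 6 or 18 h, pelleted at 400 g, stained with 0.2× JC-1 at 37 °C for 15 min (HL-60) or 35 min (518A2), washed and resuspended in PBS. Red fluorescence (ex 585/em 590 nm) and green (ex 510/em 527 nm) read; red/green ratio relative to untreated controls (100%). Mean ± SD, four independent experiments.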

[5] = Cytotoxicity against human vinblastine-resistant KBV1 cells after 72 hrs by MTT assay; type: functional, cell-based; details: KB-V1, 72 h; summary of the method: as §1
[6] = Cytotoxicity against human vinblastine-resistant KBV1 cells after 48 hrs by MTT assay; type: functional, cell-based; details: KB-V1, 48 h; summary of the method: as §1
HL-60 [7] = assay: Cytotoxicity against human HL60 cells after 72 hrs by MTT assay; type: functional, cell-based; details: HL-60, 72 h; summary of the method: as §1
518A2 [8] = assay: Induction of apoptosis in human 518A2 cells assessed as increase of ratio of Bax to Bcl-2 mRNA expression at 5 uM after 6 to 18 hrs by RT-PCR analysis; type: functional, cell-based
Summary of the method: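 518A2 cells exposed to 5 µM compound for 6 h or 18 h. bax and bcl-2 mRNA quantified by real-time PCR, normalised to GAPDH, and expressed as the bax/bcl-2 ratio.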

HL-60 [9] = assay: Cytotoxicity against human HL60 cells after 24 hrs by MTT assay; type: functional, cell-based; details: HL-60, 24 h; summary of the method: as §1
[10] = Cytotoxicity against human vinblastine-resistant KBV1 cells after 24 hrs by MTT assay; type: functional, cell-based; details: KB-V1, 24 h; summary of the method: as §1
518A2 [11] = assay: Induction of apoptosis in human 518A2 cells assessed as appearance of intact mitochondria in cytosol at 5 uM after 18 hrs using JC1 dye relative to control; type: functional; summary of the method: as §3
HL-60 [12] = assay: Induction of apoptosis in human HL60 cells assessed as DNA ladder formation at 5 uM after 24 hrs by agarose gel electrophoresis; type: functional, cell-based
Summary of the method: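 HL-60 cells incubated with 5 µM compound for 24 h, then examined for DNA ladder patterns.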

[13] = Cytotoxicity against human 518A2 cells after 24 hrs by MTT assay; type: functional, cell-based; details: 518A2, 24 h; summary of the method: as §1
518A2 [14] = assay: Induction of apoptosis in human 518A2 cells assessed as appearance of intact mitochondria in cytosol at 5 uM after 6 hrs using JC1 dye relative to control; type: functional; summary of the method: as §3
HL-60 [15] = assay: Induction of apoptosis in human HL60 cells assessed as increase of ratio of Bax to Bcl-2 mRNA expression at 5 uM after 6 to 18 hrs by RT-PCR analysis; type: functional, cell-based
Summary of the method: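 Real-time PCR of bax and bcl-2 mRNA in HL-60 cells after 6 h and 18 h exposure to test compound. Each gene was normalised to GAPDH, and the bax/bcl-2 expression ratio was reported.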

HL-60 [16] = assay: Cytotoxicity against human HL60 cells after 48 hrs by MTT assay; type: functional, cell-based; details: HL-60, 48 h; summary of the method: as §1
[17] = Cytotoxicity against human 518A2 cells after 72 hrs by MTT assay; type: functional, cell-based; details: 518A2, 72 h; summary of the method: as §1
HL-60 [18] = assay: Induction of apoptosis in human HL60 cells assessed as appearance of intact mitochondria in cytosol at 5 uM after 6 hrs using JC1 dye relative to control; type: functional; summary of the method: as §3
MCF7 [19] = assay: Cytotoxicity against human topotecan-resistant MCF7 cells after 72 hrs by MTT assay; type: functional, cell-based; details: MCF7, 72 h; summary of the method: as §1
[20] = Cytotoxicity against human 518A2 cells assessed as increase in ROS production at 5 uM after 24 hrs by NBT reduction assay relative to control; type: functional
Summary of the method: (§4)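 NBT assay. HL-60 cells (0.5×10⁶/mL) or trypsinised 518A2 cells (5×10⁴/mL) pre-incubated 24 h at 37 °C, then given compound at a final 5 µM for 24 or 72 h. Medium removed; cells incubated with 0.1% NBT for 1 h (HL-60) or 4 h (518A2). Diformazan dissolved in 2 M KOH/DMSO; A630 read against 405 nm. Given as % of untreated controls; double quadruplicates.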

HL-60 [21] = assay: Induction of apoptosis in human HL60 cells assessed as increase of caspase 3 activity at 5 uM after 4 hrs by luminometric assay; type: functional, cell-based; summary of the method: as §2
[22] = Cytotoxicity against human doxorubicin-resistant KBV1 cells by MTT assay; type: functional, KB-V1
HL-60 [23] = assay: Cytotoxicity against human HL60 cells assessed as increase in ROS production at 5 uM after 24 hrs by NBT reduction assay relative to control; type: functional; summary of the method: as §4
518A2 [24] = assay: Induction of apoptosis in human 518A2 cells assessed as increase of caspase 3 activity at 5 uM measured up to 12 hrs by luminometric assay; type: functional, cell-based; summary of the method: as §2
HL-60 [25] = assay: Induction of apoptosis in human HL60 cells assessed as increase of caspase 3 activity at 5 uM after 12 hrs by luminometric assay; type: functional, cell-based; summary of the method: as §2
HL-60 [26] = assay: Induction of apoptosis in human HL60 cells assessed as increase of caspase 9 activity at 5 uM after 8 hrs by luminometric assay; type: functional, cell-based
Summary of the method: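 HL-60 leukaemia cells were treated with test compound and sampled at intervals from 1 to 24 h. Protein was measured by Bradford. Caspase-9 (Caspase-Glo 8 for line 1) was read from a luminogenic peptide substrate as relative luminescence.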

518A2 [27] = assay: Induction of apoptosis in human 518A2 cells assessed as increase of caspase 9 activity at 5 uM after 8 to 12 hrs by luminometric assay; type: functional, cell-based; summary of the method: as §2
[28] = Cytotoxicity against human 518A2 cells assessed as increase in ROS production at 5 uM after 72 hrs by NBT reduction assay relative to control; type: functional; summary of the method: as §4

With `COc1cccc2c1C(=O)c1c(O)c3c(c(O)c1C2=O)C[C@@](O)(/C(CO)=N/NC(=O)CCCCCCCCCCC(=O)O[C@@H]1C[C@H](C)CC[C@H]1C(C)C)C[C@@H]3O[C@H]1C[C@H](N)[C@H](O)[C@H](C)O1.Cl` as the compound, how does the IC50 (MCF7 [1]) read?
Its IC50 is 7100 nM.

And the Activity (HL-60 [2])?
The Activity was “Active”.

And the Activity (Nucleic Acid)?
The Activity was “Active”.

What about the “Ratio IC50” value [3] of the same compound?
Its value is 1.6.

What about the Activity (HL-60 [4]) of the same compound?
Its Activity is 23%.

What about the IC50 [5] of the same compound?
The IC50 was 8800 nM.

What about the IC50 [6] of the same compound?
The IC50 was 17100 nM.

What about the IC50 (HL-60 [7]) of the same compound?
The IC50 was 110 nM.

And the Activity (518A2 [8])?
The Activity was “Active”.

What about the IC50 (HL-60 [9]) of the same compound?
Its IC50 is 300 nM.

What about the IC50 [10] of the same compound?
Its IC50 is 30500 nM.

And the Activity (518A2 [11])?
The Activity was 71%.

And the Activity (HL-60 [12])?
The Activity was “Active”.

And the IC50 [13]?
Its IC50 is 230 nM.

And the Activity (518A2 [14])?
Its Activity is 108%.

And the Activity (HL-60 [15])?
The Activity was “Active”.

What about the IC50 (HL-60 [16]) of the same compound?
Its IC50 is 250 nM.

And the IC50 [17]?
Its IC50 is 60 nM.

And the Activity (HL-60 [18])?
Its Activity is 90%.

And the IC50 (MCF7 [19])?
Its IC50 is 2600 nM.

And the Activity [20]?
The Activity was 3.3%.

And the Activity (HL-60 [21])?
The Activity was “Active”.

And the Activity [22]?
The Activity was 200 nM.

And the Activity (HL-60 [23])?
The Activity was 3.8%.

And the Activity (518A2 [24])?
The Activity was “inactive”.

What about the Activity (HL-60 [25]) of the same compound?
The Activity was “Active”.

And the Activity (HL-60 [26])?
Its Activity is “Active”.

And the Activity (518A2 [27])?
The Activity was “Active”.

And the Activity [28]?
The Activity was 38.3%.
